{
  "source": "PubChem BioAssay AID504382",
  "about": "(The Scripps Research Institute Molecular Screening Center, 2011)",
  "note": "In all, about 2,500 compounds went through this assay and about 460 (18%) were called active.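 How the source made its calls: active means mean activation above a cutoff of low control average plus 3 SD from the earlier screen (cut at about 12% in these data); inactive means the rest.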 The list is a sample of the results.",
  "data": [
    {"experiment": "compound fluorescence interference without thin filaments, confirmation, artefact control for cardiac RTF calcium sensitizer project, biochemical (AID 504382)", "conditions": "IANBD fluorescence interference counterscreen, buffer, EC20 Ca2+; at 7.2 µM; hits give high values", "outline": "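timing = compound incubation 15 min at 25 °C before fluorescence reading | technique = fluorescence at 480 nm excitation, 540 nm emission | evaluation = interference relative to controls | replication = triplicate wells per compound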", "values": [
      {"smiles": "CN1C(=O)/C(=C\\c2ccc(N3CCCCC3)o2)C(=O)NC1=S", "fluorescence artifact activation": "0.13% (inactive)"},
      {"smiles": "CCN(CC)c1ccc(/C=C2\\C(=O)NC(=S)N(c3ccc(OC)cc3OC)C2=O)o1", "fluorescence artifact activation": "0.1% (inactive)"},
      {"smiles": "CCCCN1C(=O)NC(=O)C2(Cc3ccccc3N3CCOCC32)C1=O", "note": "(stereo not drawn)", "fluorescence artifact activation": "-0.11% (inactive)"},
      {"smiles": "CCN(CC)c1ccc(N=Cc2c(O)n(Cc3ccco3)c(=O)[nH]c2=O)cc1", "fluorescence artifact activation": "0.1% (inactive)"},
      {"smiles": "O=C1NC(=O)N(c2ccc3c(c2)OCO3)C(=O)/C1=C\\c1ccc(N2CCCCC2)o1", "fluorescence artifact activation": "0.37% (inactive)"},
      {"smiles": "CCN(CC)c1ccc(/C=C/[N+](=O)[O-])cc1", "fluorescence artifact activation": "3.43% (inactive)"},
      {"smiles": "O=C1NC(=O)N(c2ccc3c(c2)OCO3)C(=O)/C1=C/c1ccc(N2CCCC2)o1", "fluorescence artifact activation": "0.12% (inactive)"},
      {"smiles": "CCCCC(=O)N/N=C/c1c(O)n(CC)c(=S)n(CC)c1=O", "fluorescence artifact activation": "0.21% (inactive)"},
      {"smiles": "CC(C)n1c(=O)c(C=Nc2cccc([N+](=O)[O-])c2)c(O)n(CCc2ccccc2)c1=O", "fluorescence artifact activation": "1.6% (inactive)"},
      {"smiles": "COCCNC(=O)c1c(N)n(Cc2ccco2)c2nc3ccccc3nc12", "fluorescence artifact activation": "1.48% (inactive)"},
      {"smiles": "CCN1C[C@]2(CO)CC[C@H](OC)[C@@]34C5C[C@H]6[C@H](OC)C5[C@](O)(C[C@H]6OC)[C@@H](C(OC)C23)[C@@H]14", "note": "(stereo partly drawn)", "fluorescence artifact activation": "2.26% (inactive)"},
      {"smiles": "COc1ccc(N=Nc2c(O)[nH]c(=S)[nH]c2=O)cc1", "fluorescence artifact activation": "0.58% (inactive)"},
      {"smiles": "CN1C(=O)C(=Cc2sc(=O)n(-c3ccccc3)c2N2CCCCC2)C(=O)N(C)C1=O", "fluorescence artifact activation": "-0.07% (inactive)"},
      {"smiles": "Cn1cc(C=C(C#N)C#N)c2ccccc21", "fluorescence artifact activation": "20% (active)"},
      {"smiles": "CCOC(=O)c1ccccc1C(=O)OCC", "fluorescence artifact activation": "1510% (active)"},
      {"smiles": "CN1C(=O)C(=Cc2ccc(N3CCCCCC3)o2)C(=O)N(C)C1=S", "fluorescence artifact activation": "35.9% (active)"},
      {"smiles": "CN1C[C@H](CO)C=C2c3cccc4[nH]cc(c34)C[C@H]21", "fluorescence artifact activation": "0.35% (inactive)"},
      {"smiles": "Cc1cc(N2CCCC2)ccc1C=C(C#N)C#N", "fluorescence artifact activation": "17.8% (active)"},
      {"smiles": "Cc1cc2c(C(F)(F)F)cc(=O)oc2c2c1NCCC2", "fluorescence artifact activation": "26.6% (active)"},
      {"smiles": "CN1CCN(c2ccc(/C=C3\\C(=O)NC(=S)N(c4cccc(Br)c4)C3=O)o2)CC1", "fluorescence artifact activation": "-0.01% (inactive)"},
      {"smiles": "Cc1ccc(-n2c(O)c(C=NCC3CCCO3)c(=O)[nH]c2=O)c(C)c1", "note": "(stereo not drawn)", "fluorescence artifact activation": "0.07% (inactive)"},
      {"smiles": "O=C1NC(=O)C(=Cc2cn(CCOc3ccc4c(c3)OCO4)c3ccccc23)C(=O)N1", "fluorescence artifact activation": "1.05% (inactive)"},
      {"smiles": "COCCOC(=O)c1c(N)n(Cc2ccco2)c2nc3ccccc3nc12", "fluorescence artifact activation": "-0.01% (inactive)"},
      {"smiles": "CCCCCCC(=O)N/N=C/c1c(O)n(CCc2ccccc2)c(=O)[nH]c1=O", "fluorescence artifact activation": "0.04% (inactive)"},
      {"smiles": "O=c1[nH]c(=O)n(-c2ccccc2)c(O)c1/C=C/C=Nc1ccccc1", "fluorescence artifact activation": "0.01% (inactive)"},
      {"smiles": "Cc1ccc(-n2c(O)c(/C=C/C=Nc3ccccc3)c(=O)[nH]c2=O)cc1", "fluorescence artifact activation": "7.82% (inactive)"},
      {"smiles": "Cc1cc(Cl)ccc1C(=O)C1CCCN(C2CCSCC2)C1", "note": "(stereo not drawn)", "fluorescence artifact activation": "0% (inactive)"},
      {"smiles": "Cc1cccc(N2C(=O)NC(=O)/C(=C\\c3ccc4c(c3)CCCN4Cc3ccccc3)C2=O)c1", "fluorescence artifact activation": "0.72% (inactive)"},
      {"smiles": "CCN(CC)CCCOC(=O)C(OC(C)C)(c1ccccc1)c1ccccc1", "fluorescence artifact activation": "17.1% (active)"},
      {"smiles": "O=c1[nH]c(=S)n(-c2ccccc2Cl)c(O)c1C=NCCN1CCNCC1", "fluorescence artifact activation": "660% (active)"},
      {"smiles": "CC(C)C[C@H]1C(=O)N2CCC[C@H]2[C@]2(O)O[C@](NC(=O)[C@@H]3C=C4c5cccc6[nH]cc(c56)C[C@H]4N(C)C3)(C(C)C)C(=O)N12", "fluorescence artifact activation": "0.12% (inactive)"},
      {"smiles": "CCCCn1c(O)c(C(=O)/C=C/c2c[nH]c3ccccc23)c(=O)[nH]c1=O", "fluorescence artifact activation": "3% (inactive)"},
      {"smiles": "CCC(CO)NC(=O)C1C=C2c3cccc4[nH]cc(c34)CC2N(C)C1", "note": "(stereo not drawn)", "fluorescence artifact activation": "1.39% (inactive)"}
    ]}
  ]
}
